# Results gathered from unrelated publications.
# Protocols differ between the studies behind these lines.
# PADI4: Protein-arginine deiminase type-4 (PADI4, Homo sapiens, UniProt Q9UM07)
# CA9: Carbonic anhydrase 9 (CA9, Homo sapiens, UniProt Q16790)
# SIRT5: NAD-dependent protein deacylase sirtuin-5, mitochondrial (SIRT5, Homo sapiens, UniProt Q9NXA8)
# PKN1: Serine/threonine-protein kinase N1 (PKN1, Homo sapiens, UniProt Q16512)
# PRSS1: Serine protease 1 (PRSS1, Bos taurus, UniProt P00760)
# HCK: Tyrosine-protein kinase HCK (HCK, Homo sapiens, UniProt P08631)
target,read-out,action,method,time,pH,IC50 [nM],SMILES
PADI4,ligand displacement,,FP,,,> 100000,CCn1c(-c2nc3ccc(C(=O)N4CCCC(N)C4)cc3n2C)cc2ccccc21 (stereo not drawn)
"Solute carrier family 22 member 7 (SLC22A7, Homo sapiens, UniProt Q9Y694)",transporter uptake,inhibitor,,,,22000,CN/C(=N/CCSCc1nc[nH]c1C)NC#N
CA9,enzyme activity,inhibitor,,,,37.2,CC(C)C(=O)Nc1ccc(C(=O)N2CCC(C(=O)Nc3ccc(S(N)(=O)=O)cc3)CC2)cc1
SIRT5,enzyme activity,inhibitor,HPLC,,,> 100000,CC(NC(=O)c1ccccc1/N=C/c1c(O)ccc2ccccc12)c1ccccc1 (stereo not drawn)
CA9,enzyme activity,inhibitor,,,,28.8,CNC(=O)c1ccc(NC(=O)CN(Cc2ccc(Cl)cc2)C(=O)c2ccc(S(N)(=O)=O)c(C)c2)c(F)c1
PKN1,enzyme activity,inhibitor,,,,743,C[C@@H](N)[C@H]1CC[C@H](C(=O)Nc2ccncc2)CC1
CA9,enzyme activity,inhibitor,,,,30.2,NS(=O)(=O)c1cc(NC(=O)CCc2nnc(-c3ccc(Cl)cc3)o2)ccc1O
PRSS1,enzyme activity,inhibitor,,,,3730,Cc1nc2ccccc2c(=O)n1NC(=O)CSc1nc2ccccc2c(=O)n1-c1ccccc1
"Matrix metalloproteinase-9 (MMP9, Homo sapiens, UniProt P14780)",enzyme activity,inhibitor,fluorescence,,,3,CC(C)C[C@H](CC(=O)NO)C(=O)N[C@@H](Cc1ccccc1)C(=O)NCCN1CCOCC1
PKN1,enzyme activity,inhibitor,,,,86,CCS(=O)(=O)c1cccc(-c2cc(C(=O)NC3CCN(C)CC3)c(C)c3[nH]c4ncc(C)cc4c23)c1
CA9,enzyme activity,inhibitor,,,,2610,COc1ccc(C(=O)N2CCCC(C(=O)Nc3cc(S(N)(=O)=O)ccc3O)C2)c2ccccc12 (stereo not drawn)
"Induced myeloid leukemia cell differentiation protein Mcl-1 (MCL1, Homo sapiens, UniProt Q07820)",ligand displacement,,FP,,,450,Cc1ccc(S(=O)(=O)N=C2C=C(Sc3nnc[nH]3)C(=O)c3ccccc32)cc1
"Histamine H1 receptor (HRH1, Homo sapiens, UniProt P35367)",ligand displacement,,radioligand,,,> 30000,CCOCc1nc(O)c(-c2nnc(Cc3ccc(Cl)cn3)o2)c(O)c1-c1c(OC)cccc1OC
HCK,enzyme activity,inhibitor,,,,2.5,Cc1cnc(-c2ccc(-c3ccc(NC(=O)Nc4c(F)cc(F)cc4F)cc3F)c3c2C(=O)NC3)[nH]1
"Ribosomal protein S6 kinase alpha-6 (RPS6KA6, Homo sapiens, UniProt Q9UK32)",enzyme activity,inhibitor,,,,101,CN1CCN(c2ccc(Nc3ncc4cc(C#N)c(=O)n(C5CCCC5)c4n3)cc2)CC1
PRSS1,enzyme activity,inhibitor,,,,108000,COc1cc(/C=N/n2c(C)nc3ccc(C)cc3c2=O)ccc1OCc1ccccc1
CA9,enzyme activity,inhibitor,,,,76.1,CN(C)c1ccc(/C=C2/SC(Nc3ccc(S(N)(=O)=O)cc3)=NC2=O)cc1
CA9,enzyme activity,inhibitor,,,,96,NS(=O)(=O)c1ccc(NC(=O)COC(=O)c2c3c(nc4ccccc24)C(=Cc2ccco2)CCC3)cc1
"Sulfotransferase 1A1 (SULT1A1, Homo sapiens, UniProt P50225)",enzyme activity,inhibitor,,,,529,O=c1c(O)c(-c2ccc(O)c(O)c2)oc2cc(O)cc(O)c12
PADI4,enzyme activity,inhibitor,,,,24300,CCNC(=O)[C@H](CCCNC(=N)CF)NC(=O)c1ccccc1
SIRT5,enzyme activity,inhibitor,fluorescence,,,93,O=C(O)CCNC(=S)NCCCC[C@H](NS(=O)(=O)c1cccc(F)c1)C(=O)N[C@@H](Cc1c[nH]c2ccccc12)C(=O)NC1CCC1
"Histone deacetylase 9 (HDAC9, Homo sapiens, UniProt Q9UKV0)",enzyme activity,inhibitor,,,,> 45000,CCCC[C@H](NC(=O)[C@H](C)c1c(C)[nH]c2ccc(O)cc12)c1ncc(-c2cc3ccccc3nc2OC)[nH]1
PKN1,enzyme activity,inhibitor,,,,828,NS(=O)(=O)c1ccc(Nc2nc(OCC3CCCCC3)c3[nH]cnc3n2)cc1
"Cytochrome P450 3A5 (CYP3A5, Homo sapiens, UniProt P20815)",enzyme activity,inhibitor,,15 min,pH 7.4,590,COc1cc2c(c(OC)c1OC)-c1c(cc3c(c1OC)OCO3)[C@H](OC(=O)c1ccccc1)[C@@](C)(O)[C@@H](C)C2
CA9,enzyme activity,inhibitor,,,,52,NS(=O)(=O)c1ccc(NC2=NC(=O)C(CC(=O)Nc3ccc(Br)cc3)S2)cc1 (stereo not drawn)
PRSS1,enzyme activity,inhibitor,,,,55700,COc1cc(/C=N/n2c(C)nc3ccc(C)cc3c2=O)cc([N+](=O)[O-])c1O
"3',5'-cyclic-AMP phosphodiesterase 4C (PDE4C, Homo sapiens, UniProt Q08493)",enzyme activity,inhibitor,,,,501,COc1ccc(C2=NN(C3CCCCCC3)C(=O)[C@@H]3CC=CC[C@H]23)cc1-c1ccc(C(N)=O)cc1 (relative stereo)
CA9,enzyme activity,inhibitor,,,,96,NS(=O)(=O)c1ccc(CCNC(=O)Nc2ccc(NC(=O)c3ccc(Cl)cc3)cc2)cc1
SIRT5,enzyme activity,inhibitor,,,,> 10000,O=C(NO)c1ccc(CN(c2cnccn2)c2cnccn2)cc1
PKN1,enzyme activity,inhibitor,,,,49,Clc1ccc(C2(c3ccc(-c4cn[nH]c4)cc3)CCNCC2)cc1
PRSS1,enzyme activity,inhibitor,,,,47800,COc1cc(/C=N/n2c(C)nc3ccc(Br)cc3c2=O)ccc1OCc1ccc(Cl)cc1
PKN1,enzyme activity,inhibitor,,,,19,Cn1ncc(Cl)c1-c1cc(C(=O)N[C@H](CN)Cc2ccc(F)c(F)c2)oc1Cl
"Inward rectifier potassium channel 2 (KCNJ2, Homo sapiens, UniProt P63252)",ion current,inhibitor,,,,> 10000,COc1ccc2c(Oc3ccc4c(C(=O)Nc5ccccc5N)cccc4c3)ccnc2c1
PKN1,enzyme activity,inhibitor,,,,178,CN1CCN(Cc2ccc(-c3cnc4[nH]cc(-c5ccc6[nH]ccc6c5)c4c3)cc2)CC1
PRSS1,enzyme activity,inhibitor,,,,40700,COc1ccc2cc(/C=N/n3c(C)nc4ccc(Br)cc4c3=O)ccc2c1
PKN1,enzyme activity,inhibitor,,,,220,O=C(O)c1ccc(-c2c[nH]c3ncc(-c4ccccc4)cc23)cc1C1CCCC1
CA9,enzyme activity,inhibitor,,,,30.2,NS(=O)(=O)c1cc(C(=O)N2CCCCC2C(=O)Nc2cc(Cl)ccc2Cl)ccc1F (stereo not drawn)
PKN1,enzyme activity,inhibitor,,,,278,N#CCNC(=O)c1ccc(-c2ccnc(Nc3ccc(N4CCOCC4)cc3)n2)cc1
HCK,enzyme activity,inhibitor,radiometric,,,24,CNC(=O)c1cc2c(Oc3ccc(NC(=O)C4(C(=O)Nc5ccc(F)cc5)CC4)cc3)ccnc2cc1OC
